Test results: ChEMBL document CHEMBL1157679, “Substituted aryl malonamates as new serine beta-lactamase substrates: structure-activity studies” (Bioorg Med Chem, 2010)

Legend:
[1] = Activity at beta-lactamase TEM-2 by spectrophotometry
Outline: (§1)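 Steady-state kinetics in 100 mM MOPS, pH 7.5, 25 °C. Substrate stocks were made in DMSO and diluted into buffer to a final DMSO below 5%. Initial rates of enzyme-catalysed turnover were followed spectrophotometrically. Steady-state parameters were derived from these initial rates. Buffer hydrolysis of the substrates was measured separately as pseudo-first-order rate constants.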

[2] = Ratio of Kcat to Km for beta-lactamase TEM-2; outline: as §1
[3] = Inhibition of beta-lactamase TEM-2 assessed as inhibition of cephalothin turnover by spectrophotometry
Outline: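 TEM-2 enzyme (0.2 μM) was incubated with 3 mM inhibitor in 100 mM MOPS, pH 7.5, at 25 °C (DMSO below 5% final). Residual activity against 0.2 mM cephalothin was read spectrophotometrically over incubation time. Exponential fitting gave pseudo-first-order inactivation constants, which were converted to second-order rate constants.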

| Km [1] | kcat [1] | kcat/Km [2] | SMILES | kcat/Km [3] |
| --- | --- | --- | --- | --- |
| > 200 µM | > 9.4 ×10⁻⁴ /s | 4.7 M⁻¹ s⁻¹ | O=C(O)c1cccc(OC(=O)C(Cc2ccccc2)C(=O)NCc2ccccc2)c1 (centres undefined) |  |
|  |  | < 6 M⁻¹ s⁻¹ | CO[C@@H](C(=O)NCc1ccccc1)C(=O)Oc1cccc(C(=O)O)c1 |  |
| 1.42 µM | 28 s⁻¹ | 1.95 ×10⁴ /s/M | O=C(CC(=O)Oc1cccc(C(=O)O)c1)NCc1ccccc1 |  |
|  |  |  | O=C(CP(=O)(O)Oc1cccc(C(=O)O)c1)NCc1ccccc1 | < 1 M⁻¹ s⁻¹ |
| > 200 µM | > 7.2 ×10⁻⁴ /s | 3.6 M⁻¹ s⁻¹ | C[C@H](C(=O)NCc1ccccc1)C(=O)Oc1cccc(C(=O)O)c1 |  |
|  |  | < 0.2 M⁻¹ s⁻¹ | CN(Cc1ccccc1)C(=O)CC(=O)Oc1cccc(C(=O)O)c1 |  |
|  |  | < 0.9 M⁻¹ s⁻¹ | O=C(O)c1cccc(OC(=O)C2Cc3ccccc3N(Cc3ccccc3)C2=O)c1 (centres undefined) |  |
| 1800 µM | 0.21 s⁻¹ | 1.2 ×10² /s/M | O=C(CC(=O)N(Cc1ccccc1)Cc1ccccc1)Oc1cccc(C(=O)O)c1 |  |
| > 220 µM | > 1.1 ×10⁻⁴ /s | 0.54 M⁻¹ s⁻¹ | O=C(O)c1cccc(OC(=O)C2CCN(Cc3ccccc3)C2=O)c1 (centres undefined) |  |
